Results published in ChEMBL document CHEMBL3272014, “Synthesis and biological inactivity of some 4alpha,6-cyclo steroids” (1976).
Calls of active or inactive are those of the source. No cut-off for these calls is given here.

How the values were obtained:
[1] = species on record: Rattus norvegicus; assay: Antiandrogenicity in male rat assessed as inhibition of increase in seminal vesicle weight using 2.4 mg testosterone at 10 mg; assay type: functional
[2] = species on record: Rattus norvegicus; assay: Antiandrogenicity in male rat assessed as inhibition of increase in levator ani weight using 1.2 mg testosterone at 10 mg; assay type: functional
[3] = species on record: Rattus norvegicus; assay: Antiandrogenicity in male rat assessed as inhibition of increase in ventral prostate weight using 1.2 mg testosterone at 10 mg; assay type: functional, Prostate gland
[4] = species on record: Rattus norvegicus; assay: Androgenicity in male rat at 0.1 to 10 mg; assay type: functional, organism-based
[5] = species on record: Rattus norvegicus; assay: Antiandrogenicity in male rat assessed as inhibition of increase in levator ani weight using 2.4 mg testosterone at 10 mg; assay type: functional
[6] = species on record: Rattus norvegicus; assay: Antiandrogenicity in male rat assessed as inhibition of increase in seminal vesicle weight using 1.2 mg testosterone at 10 mg; assay type: functional
[7] = species on record: Rattus norvegicus; assay: Antiandrogenicity in male rat assessed as inhibition of increase in ventral prostate weight using 2.4 mg testosterone at 10 mg; assay type: functional, Prostate gland
[8] = species on record: Oryctolagus cuniculus; assay: Antiprogestational activity in rabbit at 0.4 mg by anti-clauberg assay; assay type: functional, organism-based
Outline: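 Rabbit anti-Clauberg (antiprogestational) assay: test steroid given at 20.0 mg against a progesterone challenge of 0.4 mg. Run by Mason Research Institute for the NIH Contraceptive Development Branch.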

[9] = species on record: Rattus norvegicus; assay: Androgenicity in male rat at 10 mg; assay type: functional, organism-based
[10] = species on record: Oryctolagus cuniculus; assay: Progestational activity in rabbit at 0.1 to 10 mg by clauberg assay; assay type: functional, organism-based
Outline: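 Clauberg assay in rabbits: progestational response scored after test steroid at dose levels of 0.1, 1.0 and 10.0 mg.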

CC(=O)O[C@H]1CC[C@H]2[C@@H]3CC4[C@@H]5[C@H]4C(=O)CC[C@]5(C)[C@H]3CC[C@]12C (stereo partly drawn)
inhibition (INH) [1]: <20% | inhibition (INH) [2]: <20% | inhibition (INH) [3]: <20% | Activity [4]: Active | inhibition (INH) [5]: <20% | inhibition (INH) [6]: <20% | inhibition (INH) [7]: <20%

CC(=O)[C@H]1CC[C@H]2[C@@H]3CCC4=CC(=O)CC[C@]4(C)[C@H]3CC[C@]12C
Activity [8]: inactive

C[C@]12CC[C@@H]3[C@H]4CCC(=O)[C@H]5C(C[C@H]3[C@@H]1CCC2=O)[C@@H]45 (stereo partly drawn)
inhibition (INH) [2]: <20% | inhibition (INH) [3]: <20% | inhibition (INH) [6]: <20% | Activity [9]: Active

CC(=O)[C@H]1CC[C@H]2[C@@H]3CC4[C@@H]5[C@H]4C(=O)CC[C@]5(C)[C@H]3CC[C@]12C (stereo partly drawn)
Activity [10]: inactive
